ChEMBL document CHEMBL1649115, “Enhanced susceptibility to antifungal oligopeptides in yeast strains overexpressing ABC multidrug efflux pumps” (Antimicrob Agents Chemother, 2008)
In brackets after ≈: the same amount, converted by molar mass. Residues, ends and D or L forms follow the SMILES beside them. *: point of attachment. Ethyl(2-NH2) = NCC*

How the values were obtained:
Saccharomyces cerevisiae [1] = assay: Drug uptake in Saccharomyces cerevisiae ADCDR2 expressing Candida albicans CDR2 efflux pump at 200 uM pretreated for 10 mins measured after 60 mins by fluorescamine staining; format: ADME, organism-based; conditions: in vivo, 1 h
Saccharomyces cerevisiae [2] = assay: Drug uptake in Saccharomyces cerevisiae ADMDR1 expressing Candida albicans MDR1 efflux pump at 200 uM pretreated for 10 mins measured after 60 mins by fluorescamine staining; format: ADME, organism-based; conditions: in vivo, 1 h
Saccharomyces cerevisiae [3] = assay: Drug uptake in Saccharomyces cerevisiae AD12345678 at 200 uM pretreated for 10 mins measured after 60 mins by fluorescamine staining; format: ADME, organism-based; conditions: in vivo, 1 h
Saccharomyces cerevisiae [4] = assay: Drug uptake in Saccharomyces cerevisiae ADCDR1 expressing Candida albicans CDR1 efflux pump at 200 uM pretreated for 10 mins measured after 60 mins by fluorescamine staining; format: ADME, organism-based; conditions: in vivo, 1 h
Saccharomyces cerevisiae [5] = assay: Antifungal activity against Saccharomyces cerevisiae ADCDR2 expressing Candida albicans CDR2 efflux pump in YNPG-proline medium after 24 hrs by microdilution method; format: functional; conditions: ADCDR2, 24 h
Saccharomyces cerevisiae [6] = assay: Antifungal activity against Saccharomyces cerevisiae ADMDR1 expressing Candida albicans MDR1 efflux pump in YNPG-proline medium after 24 hrs by microdilution method; format: functional; conditions: ADMDR1, 24 h
Candida albicans [7] = assay: Antifungal activity against fluconazole sensitive Candida albicans isolate B3 in RPMI-1640 buffered medium after 24 hrs by microdilution method; format: functional; conditions: Candida albicans, isolate B3, 24 h; read-out: MIC
Method in brief: (§1)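 C. albicans cells were grown in 2% glucose, 1% yeast extract, 1% Bacto peptone medium before testing. […] CARE-2 fingerprinting confirmed that each pair is a single strain.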

Saccharomyces cerevisiae [8] = assay: Prodrug stability in Saccharomyces cerevisiae AD12345678 assessed as compound cleavage rate measured per mg of protein; format: ADME, organism-based; conditions: in vivo
Saccharomyces cerevisiae [9] = assay: Prodrug stability in Saccharomyces cerevisiae ADCDR2 expressing Candida albicans CDR2 efflux pump assessed as compound cleavage rate measured per mg of protein; format: ADME, organism-based; conditions: in vivo
Saccharomyces cerevisiae [10] = assay: Antifungal activity against Saccharomyces cerevisiae ADCDR1 expressing Candida albicans CDR1 efflux pump in YNPG-proline medium after 24 hrs by microdilution method; format: functional; conditions: ADCDR1, 24 h
Candida albicans [11] = assay: Antifungal activity against fluconazole sensitive Candida albicans isolate Gu4 in RPMI-1640 buffered medium after 24 hrs by microdilution method; format: functional; conditions: Candida albicans, isolate Gu4, 24 h; read-out: MIC; method in brief: as §1
Candida albicans [12] = assay: Antifungal activity against wild type Candida albicans 10261 in RPMI-1640 buffered medium after 24 hrs by microdilution method; format: functional; conditions: Candida albicans, 10261, 24 h; read-out: MIC; method in brief: as §1
Candida albicans [13] = assay: Prodrug stability in fluconazole sensitive Candida albicans isolate Gu4 assessed as compound cleavage rate measured per mg of protein; format: ADME, organism-based; conditions: in vivo
Method in brief: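 Oligopeptides were incubated with cell extracts of the yeast cells, and their hydrolytic enzymes cleaved them. The amino acids released were quantified by the Cd-ninhydrin method.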

Candida albicans [14] = assay: Prodrug stability in fluconazole sensitive Candida albicans isolate B3 assessed as compound cleavage rate measured per mg of protein; format: ADME, organism-based; conditions: in vivo
Saccharomyces cerevisiae [15] = assay: Prodrug stability in wild type Saccharomyces cerevisiae ATCC 9763 assessed as compound cleavage rate measured per mg of protein; format: ADME, organism-based; conditions: in vivo
Saccharomyces cerevisiae [16] = assay: Prodrug stability in Saccharomyces cerevisiae ADMDR1 expressing Candida albicans MDR1 efflux pump assessed as compound cleavage rate measured per mg of protein; format: ADME, organism-based; conditions: in vivo
Saccharomyces cerevisiae [17] = assay: Prodrug stability in Saccharomyces cerevisiae ADCDR1 expressing Candida albicans CDR1 efflux pump assessed as compound cleavage rate measured per mg of protein; format: ADME, organism-based; conditions: in vivo
Candida albicans [18] = assay: Prodrug stability in wild type Candida albicans 10261 assessed as compound cleavage rate measured per mg of protein; format: ADME, organism-based; conditions: in vivo
Candida albicans [19] = assay: Antifungal activity against fluconazole resistant Candida albicans isolate Gu5 overexpressing CDR1 and CDR2 in RPMI-1640 buffered medium after 24 hrs by microdilution method; format: functional; conditions: isolate Gu5, 24 h
Method in brief: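 C. albicans cells were grown in 2% glucose, 1% yeast extract, 1% Bacto peptone medium before testing. CARE-2 fingerprinting confirmed that each pair is a single strain.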

Candida albicans [20] = assay: Antifungal activity against fluconazole resistant Candida albicans isolate B4 overexpressing MDR1 in RPMI-1640 buffered medium after 24 hrs by microdilution method; format: functional; conditions: Candida albicans, isolate B4, 24 h; read-out: MIC; method in brief: as §1
Saccharomyces cerevisiae [21] = assay: Antifungal activity against Saccharomyces cerevisiae AD12345678 in YNPG-proline medium after 24 hrs by microdilution method; format: functional; conditions: AD12345678, 24 h
Saccharomyces cerevisiae [22] = assay: Antifungal activity against wild type Saccharomyces cerevisiae ATCC 9763 in YNPG-proline medium after 24 hrs by microdilution method; format: functional; conditions: ATCC 9763, 24 h

Row | Compound | Drug uptake (Saccharomyces cerevisiae [1]) [nmol/min/mg] | Drug uptake (Saccharomyces cerevisiae [2]) [nmol/min/mg] | Drug uptake (Saccharomyces cerevisiae [3]) [nmol/min/mg] | Drug uptake (Saccharomyces cerevisiae [4]) [nmol/min/mg] | MIC (Saccharomyces cerevisiae [5]) [µg/mL] | MIC (Saccharomyces cerevisiae [6]) [µg/mL] | Stability (Saccharomyces cerevisiae [8]) [nmol/min] | Stability (Saccharomyces cerevisiae [9]) [nmol/min] | MIC (Saccharomyces cerevisiae [10]) [µg/mL] | Stability (Candida albicans [13]) [nmol/min] | Stability (Candida albicans [14]) [nmol/min] | Stability (Saccharomyces cerevisiae [15]) [nmol/min] | Stability (Saccharomyces cerevisiae [16]) [nmol/min] | Stability (Saccharomyces cerevisiae [17]) [nmol/min] | Stability (Candida albicans [18]) [nmol/min] | MIC (Saccharomyces cerevisiae [21]) [µg/mL] | MIC (Saccharomyces cerevisiae [22]) [µg/mL] | further results
1 | C[C@H](N)C(=O)N[C@@H](C)C(=O)N[C@@H](C)C(=O)O | 4.74 | 2.91 | 3.15 | 5.3 | – | – | – | – | – | – | – | – | – | – | – | – | – | –
2 | CCC[C@H](N)C(=O)N[C@@H](CNC(=O)/C=C/C(=O)OC)C(=O)O | 1.56 | 1.02 | 0.96 | 1.86 | 1 (≈ 3.17 µM) | 4 (≈ 12.7 µM) | 14 | 14 | 0.5 (≈ 1.59 µM) | 20 | 20 | 14 | 14 | 14 | 20 | 4 (≈ 12.7 µM) | 4 (≈ 12.7 µM) | MIC (Candida albicans [7]): 4 µg/mL (≈ 12.7 µM); MIC (Candida albicans [11]): 2 µg/mL (≈ 6.34 µM); MIC (Candida albicans [12]): 2 µg/mL (≈ 6.34 µM); MIC (Candida albicans [19]): 0.125 µg/mL (≈ 0.396 µM); MIC (Candida albicans [20]): 4 µg/mL (≈ 12.7 µM)
3 | CCC[C@H](NC(=O)[C@@H](N)CCCCN)C(=O)N[C@@H](CNC(=O)/C=C/C(=O)OC)C(=O)O [listing 1 of 2 here] | 1.18 | 0.81 | 0.79 | 1.61 | – | – | 14 | 14 | – | 20 | 20 | 14 | 14 | 14 | 20 | – | – | –
4 | CCC[C@H](NC(=O)[C@@H](N)CCCCN)C(=O)N[C@@H](CNC(=O)/C=C/C(=O)OC)C(=O)O [listing 2 of 2 here] | – | – | – | – | 8 (≈ 18 µM) | 32 (≈ 72.2 µM) | – | – | 4 (≈ 9.02 µM) | – | – | – | – | – | – | 32 (≈ 72.2 µM) | 32 (≈ 72.2 µM) | MIC (Candida albicans [7]): 8 µg/mL (≈ 18 µM); MIC (Candida albicans [11]): 4 µg/mL (≈ 9.02 µM); MIC (Candida albicans [12]): 8 µg/mL (≈ 18 µM); MIC (Candida albicans [19]): 1 µg/mL (≈ 2.25 µM); MIC (Candida albicans [20]): 8 µg/mL (≈ 18 µM)
5 | CC(C)C[C@H](NC(=O)[C@H](CC(C)C)NC(=O)[C@@H](N)COCCN)C(=O)NCC(=O)O (H-S(Ethyl(2-NH2))LLG-OH) | 0.96 | 0.65 | 0.51 | 0.83 | – | – | 14 | 14 | – | 20 | 20 | 14 | 14 | 14 | 20 | – | – | –
6 | CC(C)C[C@H](NC(=O)[C@H](CC(C)C)NC(=O)[C@H](CC(C)C)NC(=O)[C@@H](N)COCCN)C(=O)NCC(=O)O (H-S(Ethyl(2-NH2))LLLG-OH) [listing 1 of 2 here] | – | – | – | – | 128 (≈ 235 µM) | 256 (≈ 470 µM) | – | – | 128 (≈ 235 µM) | – | – | – | – | – | – | 256 (≈ 470 µM) | 256 (≈ 470 µM) | –
7 | C[C@H](N)C(=O)O [ALANINE] | 4.35 | 3.33 | 3.51 | 4.16 | – | – | – | – | – | – | – | – | – | – | – | – | – | –
8 | CC(C)C[C@H](NC(=O)[C@H](CC(C)C)NC(=O)[C@H](CC(C)C)NC(=O)[C@@H](N)COCCN)C(=O)NCC(=O)O (H-S(Ethyl(2-NH2))LLLG-OH) [listing 2 of 2 here] | 0.51 | 0.28 | 0.31 | 0.49 | – | – | 14 | 14 | – | 20 | 20 | 14 | 14 | 14 | 20 | – | – | –
